Among the data in ChEMBL document CHEMBL4818995, “Dual nicotinamide phosphoribosyltransferase and epidermal growth factor receptor inhibitors for the treatment of cancer” (Eur J Med Chem, 2021) are IC50, GI50 and Activity values, retold here.

pIC50: −log10 of the molar value.

What is called pIC50 is −log10 of the IC50, conventionally taken in molar units. By GI50 is commonly meant the concentration at which growth is held to half of that of the control.

For data set [1], the target named is Epidermal growth factor receptor (Homo sapiens, UniProt P00533). The data set is described as follows: Inhibition of N-terminal GST-tagged human recombinant EGFR cytoplasmic domain (668 to 1210 residues) expressed in baculovirus expression system by Z'-LYTE kinase assay.
Epidermal growth factor receptor (Homo sapiens, UniProt P00533), sequence (P00533 whole entry, the tested form may be a part): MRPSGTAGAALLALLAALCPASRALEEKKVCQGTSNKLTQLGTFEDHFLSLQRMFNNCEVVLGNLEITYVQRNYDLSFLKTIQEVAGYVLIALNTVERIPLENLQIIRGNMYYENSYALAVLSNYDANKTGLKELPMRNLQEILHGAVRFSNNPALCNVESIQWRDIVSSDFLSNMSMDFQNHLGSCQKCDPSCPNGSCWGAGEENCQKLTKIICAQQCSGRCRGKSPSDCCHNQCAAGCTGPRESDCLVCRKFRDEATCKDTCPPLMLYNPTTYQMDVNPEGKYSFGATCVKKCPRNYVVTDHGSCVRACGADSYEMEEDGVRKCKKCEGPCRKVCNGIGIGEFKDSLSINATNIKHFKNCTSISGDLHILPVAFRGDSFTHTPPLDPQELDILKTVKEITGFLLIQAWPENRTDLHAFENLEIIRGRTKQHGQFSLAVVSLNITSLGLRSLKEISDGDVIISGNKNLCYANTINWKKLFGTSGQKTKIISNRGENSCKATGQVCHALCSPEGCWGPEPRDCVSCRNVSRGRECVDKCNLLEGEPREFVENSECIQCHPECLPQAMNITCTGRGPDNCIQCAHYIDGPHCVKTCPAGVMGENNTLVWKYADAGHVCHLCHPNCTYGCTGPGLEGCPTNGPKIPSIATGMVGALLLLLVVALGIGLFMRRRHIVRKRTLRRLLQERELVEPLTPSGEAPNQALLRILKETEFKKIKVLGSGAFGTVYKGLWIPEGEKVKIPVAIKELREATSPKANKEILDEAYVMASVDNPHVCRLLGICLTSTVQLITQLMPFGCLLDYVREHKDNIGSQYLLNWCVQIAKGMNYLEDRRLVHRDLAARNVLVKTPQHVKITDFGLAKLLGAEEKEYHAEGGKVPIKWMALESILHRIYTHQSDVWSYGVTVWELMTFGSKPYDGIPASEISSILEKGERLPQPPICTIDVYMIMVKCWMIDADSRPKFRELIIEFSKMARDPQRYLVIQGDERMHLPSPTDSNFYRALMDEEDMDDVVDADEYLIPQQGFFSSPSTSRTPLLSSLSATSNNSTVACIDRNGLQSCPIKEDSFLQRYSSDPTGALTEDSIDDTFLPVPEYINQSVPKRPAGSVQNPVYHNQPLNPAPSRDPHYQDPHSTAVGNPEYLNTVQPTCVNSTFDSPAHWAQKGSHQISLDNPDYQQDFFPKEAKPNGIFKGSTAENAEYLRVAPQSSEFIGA
Data set [2] concerns the target Epidermal growth factor receptor (Homo sapiens, UniProt P00533, T790M). The data set is described as follows: Inhibition of N-terminal GST-tagged human recombinant EGFR T790M mutant (668 to 1210 residues) expressed in baculovirus expression system by Z'-LYTE kinase assay.
Data set [3] concerns the target Epidermal growth factor receptor (Homo sapiens, UniProt P00533, L861Q). The data set is described as follows: Inhibition of N-terminal GST-tagged human recombinant EGFR L861Q mutant (668 to 1210 residues) expressed in baculovirus expression system by Z'-LYTE kinase assay.
Data set [4] deals with Epidermal growth factor receptor (Homo sapiens, UniProt P00533, L858R). The data set is described as follows: Inhibition of N-terminal GST-tagged human recombinant EGFR L858R mutant (668 to 1210 residues) expressed in baculovirus expression system by Z'-LYTE kinase assay.
Epidermal growth factor receptor (Homo sapiens, UniProt P00533, L858R), sequence (P00533 25-1210 L858R limits assumed): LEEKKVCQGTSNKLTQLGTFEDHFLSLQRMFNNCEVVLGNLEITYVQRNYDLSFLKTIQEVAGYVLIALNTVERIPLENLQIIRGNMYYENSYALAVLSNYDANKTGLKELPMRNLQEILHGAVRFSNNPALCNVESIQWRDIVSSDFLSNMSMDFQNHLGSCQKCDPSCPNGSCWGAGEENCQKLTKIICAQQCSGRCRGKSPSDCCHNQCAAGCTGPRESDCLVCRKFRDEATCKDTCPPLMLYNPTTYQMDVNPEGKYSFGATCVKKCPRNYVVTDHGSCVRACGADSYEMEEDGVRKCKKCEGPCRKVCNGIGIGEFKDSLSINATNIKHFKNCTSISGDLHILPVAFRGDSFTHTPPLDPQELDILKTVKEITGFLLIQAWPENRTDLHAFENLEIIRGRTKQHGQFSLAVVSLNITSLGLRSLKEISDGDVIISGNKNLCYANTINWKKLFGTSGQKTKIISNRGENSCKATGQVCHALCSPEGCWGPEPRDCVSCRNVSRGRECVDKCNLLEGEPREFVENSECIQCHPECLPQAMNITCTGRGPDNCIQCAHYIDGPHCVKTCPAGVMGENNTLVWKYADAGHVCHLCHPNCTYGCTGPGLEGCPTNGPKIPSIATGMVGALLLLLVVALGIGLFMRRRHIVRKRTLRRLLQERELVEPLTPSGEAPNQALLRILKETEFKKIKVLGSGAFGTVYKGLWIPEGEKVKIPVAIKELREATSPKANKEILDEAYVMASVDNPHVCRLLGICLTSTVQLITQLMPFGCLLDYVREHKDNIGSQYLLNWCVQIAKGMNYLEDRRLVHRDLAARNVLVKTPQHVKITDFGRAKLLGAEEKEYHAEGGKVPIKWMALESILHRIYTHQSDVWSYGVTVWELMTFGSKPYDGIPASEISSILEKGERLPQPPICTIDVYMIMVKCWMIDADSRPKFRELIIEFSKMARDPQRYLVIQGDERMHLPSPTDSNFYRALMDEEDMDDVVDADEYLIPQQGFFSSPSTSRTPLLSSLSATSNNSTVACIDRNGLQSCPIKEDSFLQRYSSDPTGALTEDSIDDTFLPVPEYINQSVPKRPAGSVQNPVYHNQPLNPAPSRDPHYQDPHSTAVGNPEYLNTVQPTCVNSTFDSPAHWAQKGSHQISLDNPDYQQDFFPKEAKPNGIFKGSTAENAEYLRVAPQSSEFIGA
The test system of a further data set is Huh-7. The data set is described as follows: Antiproliferative activity against human Huh-7 cells assessed as inhibition of cell growth after 72 hrs by CCK8 assay. Type of data set: functional, cell-based. Put shortly:
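Cells kept in RPMI or DMEM with 10% FBS and 1% penicillin/streptomycin, 37 °C, 5% CO2. Plated at 400-800 cells/well, treated with a range of test concentrations or vehicle for 72 h. CCK8 reagent added, absorbance read at 450 nm.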
(In general: Tetrazolium dyes change colour on reduction, which living cells bring about.)

The subject of a further data set is NCI-H1975. The data set is described as follows: Antiproliferative activity against human NCI-H1975 cells harboring EGFR L858R/T790M double mutant assessed as inhibition of cell growth. Type of data set: functional.
Data set [5] in a line: Toxicity in BALB/c nude mouse xenografted with human NCI-H1975 cells assessed as changes in body weight at 60 mg/kg, iv administered 5 days a week for 3 weeks. The data set is classed as organism-based. The settings on record: in vivo, 504 h. Put shortly:
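Female BALB/c nude mice aged 4-6 weeks, H1975 cells (3 × 10^6 in 0.1 ml RPMI-1640) implanted subcutaneously in the right flank. At day 12, tumors ~150 mm3, mice grouped n=6. […] Test agent in 5% ethanol/5% DMSO/10% Cremophor EL/80% saline at 60 mg/kg i.v. five times weekly. Vehicle group received i.v. vehicle. Tumor and body weight recorded daily by caliper; TV = width² × length × 0.5. Mean ± SD, Student's t-test.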

In a further data set the test system is K562. The data set is described as follows: Antiproliferative activity against human K562 cells assessed as inhibition of cell growth after 72 hrs by CCK8 assay. The settings on record: K562, 72 h.
A further data set concerns MCF7. The data set is described as follows: Antiproliferative activity against human MCF-7 cells assessed as inhibition of cell growth after 72 hrs by CCK8 assay. The settings on record: MCF7, 72 h.

Epidermal growth factor receptor (Homo sapiens, UniProt P00533, L861Q), sequence (P00533 25-1210 L861Q limits assumed): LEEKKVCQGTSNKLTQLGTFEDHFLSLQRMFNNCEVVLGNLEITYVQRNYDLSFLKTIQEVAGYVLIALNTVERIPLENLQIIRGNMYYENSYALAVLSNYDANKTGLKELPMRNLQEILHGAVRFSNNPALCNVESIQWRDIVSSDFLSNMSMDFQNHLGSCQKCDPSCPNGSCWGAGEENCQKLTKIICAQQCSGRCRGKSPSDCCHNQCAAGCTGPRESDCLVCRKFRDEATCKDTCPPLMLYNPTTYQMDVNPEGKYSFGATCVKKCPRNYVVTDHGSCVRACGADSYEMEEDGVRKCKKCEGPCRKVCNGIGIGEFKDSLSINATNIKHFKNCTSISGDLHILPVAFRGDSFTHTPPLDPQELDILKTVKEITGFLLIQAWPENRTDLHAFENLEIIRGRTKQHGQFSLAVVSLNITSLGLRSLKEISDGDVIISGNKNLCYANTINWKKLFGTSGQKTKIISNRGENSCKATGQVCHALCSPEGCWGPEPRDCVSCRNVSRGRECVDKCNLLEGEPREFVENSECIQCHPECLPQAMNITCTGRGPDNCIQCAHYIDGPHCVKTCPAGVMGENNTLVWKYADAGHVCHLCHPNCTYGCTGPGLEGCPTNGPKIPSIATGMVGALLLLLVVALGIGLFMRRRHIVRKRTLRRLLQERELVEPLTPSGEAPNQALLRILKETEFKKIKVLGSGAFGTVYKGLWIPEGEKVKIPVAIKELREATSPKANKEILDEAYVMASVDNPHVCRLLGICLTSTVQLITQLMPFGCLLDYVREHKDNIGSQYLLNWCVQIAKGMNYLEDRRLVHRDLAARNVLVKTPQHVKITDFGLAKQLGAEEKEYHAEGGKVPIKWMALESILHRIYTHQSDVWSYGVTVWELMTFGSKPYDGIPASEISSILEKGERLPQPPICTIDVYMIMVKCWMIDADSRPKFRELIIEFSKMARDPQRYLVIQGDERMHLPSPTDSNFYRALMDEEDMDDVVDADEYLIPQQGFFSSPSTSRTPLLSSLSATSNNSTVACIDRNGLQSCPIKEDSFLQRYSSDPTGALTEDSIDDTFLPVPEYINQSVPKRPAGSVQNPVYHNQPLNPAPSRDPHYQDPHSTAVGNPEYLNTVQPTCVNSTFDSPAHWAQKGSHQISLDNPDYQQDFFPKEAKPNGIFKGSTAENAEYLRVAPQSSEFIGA
Epidermal growth factor receptor (Homo sapiens, UniProt P00533, T790M), sequence (P00533 25-1210 T790M limits assumed): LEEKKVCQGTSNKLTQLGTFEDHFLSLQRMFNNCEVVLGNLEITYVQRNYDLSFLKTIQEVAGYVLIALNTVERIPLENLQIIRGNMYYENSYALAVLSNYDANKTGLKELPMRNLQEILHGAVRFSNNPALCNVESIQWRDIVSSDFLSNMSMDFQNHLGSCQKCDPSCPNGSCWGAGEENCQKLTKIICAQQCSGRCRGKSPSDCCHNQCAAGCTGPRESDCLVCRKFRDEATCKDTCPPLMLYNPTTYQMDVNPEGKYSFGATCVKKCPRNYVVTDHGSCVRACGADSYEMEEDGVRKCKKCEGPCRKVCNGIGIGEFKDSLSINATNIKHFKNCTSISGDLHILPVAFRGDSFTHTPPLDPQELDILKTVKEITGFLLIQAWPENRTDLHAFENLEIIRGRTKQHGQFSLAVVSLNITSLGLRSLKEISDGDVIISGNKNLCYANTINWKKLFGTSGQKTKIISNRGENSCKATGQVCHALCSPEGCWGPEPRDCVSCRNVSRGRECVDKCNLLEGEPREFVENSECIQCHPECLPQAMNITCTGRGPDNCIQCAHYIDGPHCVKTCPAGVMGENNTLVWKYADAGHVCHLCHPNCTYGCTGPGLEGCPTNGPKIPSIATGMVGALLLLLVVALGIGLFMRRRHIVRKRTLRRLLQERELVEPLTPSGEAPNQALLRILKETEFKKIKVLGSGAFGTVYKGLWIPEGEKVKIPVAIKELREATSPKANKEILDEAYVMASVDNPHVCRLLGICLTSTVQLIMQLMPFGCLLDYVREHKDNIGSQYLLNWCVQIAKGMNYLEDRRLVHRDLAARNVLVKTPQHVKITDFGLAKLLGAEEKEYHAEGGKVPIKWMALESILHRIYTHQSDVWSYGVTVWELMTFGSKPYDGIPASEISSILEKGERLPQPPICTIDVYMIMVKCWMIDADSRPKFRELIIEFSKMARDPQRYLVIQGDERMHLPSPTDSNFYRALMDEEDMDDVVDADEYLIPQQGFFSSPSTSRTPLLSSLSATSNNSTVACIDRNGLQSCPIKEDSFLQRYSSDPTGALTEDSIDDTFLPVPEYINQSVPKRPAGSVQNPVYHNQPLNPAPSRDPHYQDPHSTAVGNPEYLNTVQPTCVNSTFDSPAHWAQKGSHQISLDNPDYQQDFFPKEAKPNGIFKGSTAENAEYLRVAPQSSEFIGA

Consider `C#Cc1cccc(Nc2ncnc3cc(OC)c(OCCCCCN/C(=N\C#N)Nc4ccncc4)cc23)c1`, for which the pIC50 in data set [1] was 9.64; in [2], 6.82; in [3], 9.59; in [4], 9.59. Also, the GI50 in the data set with Huh-7 is 1.64 nM; in the data set with NCI-H1975, 78.3 nM; with K562, 38 nM; in the data set with MCF7, 0.1 nM. Besides, the Activity entry in data set [5] is on record as “Non-Toxic”.
As to `C#Cc1cccc(Nc2ncnc3cc(OC)c(OCCCCCN/C(=N\C#N)Nc4cccnc4)cc23)c1`, the negative-log IC50 (pIC50) in data set [1] is 9.28; in data set [2], 6.64; in data set [3], 9.34; in data set [4], 9.39. Moreover, the GI50 with Huh-7 worked out at 62.9 nM; in the data set on K562, 175 nM; with MCF7 it was 0.98 nM.
Consider `C#Cc1cccc(Nc2ncnc3cc(OC)c(OCCCCCCCN/C(=N\C#N)Nc4cccnc4)cc23)c1`, for which the pIC50 was 9.27 in data set [1], 6.35 in data set [2], 9.31 in data set [3] and 9.32 in [4]. For the same compound, the concentration for 50% growth inhibition (GI50) in the data set on Huh-7 was determined as 9.94 nM; in the data set on K562 it was 42.1 nM; in the data set with MCF7, 0.63 nM.
Take `C#Cc1cccc(Nc2ncnc3cc(OC)c(OCCCCCCN/C(=N\C#N)Nc4ccncc4)cc23)c1`: the pIC50 was 9.46 in [1], 6.49 in data set [2], 9.44 in data set [3] and 9.49 in [4]. Besides, the 50% growth inhibitory concentration (GI50) with Huh-7 was 1.87 nM; with K562, 7.47 nM; with MCF7 it was 0.15 nM.
In the case of `C#Cc1cccc(Nc2ncnc3cc(OC)c(OCCCCCCCN/C(=N\C#N)Nc4ccncc4)cc23)c1`, the pIC50 is 9.33 in data set [1], 6.24 in data set [2], 9.26 in data set [3] and 9.34 in [4]. Further, the GI50 with Huh-7 was found to be 1.81 nM; in the data set on K562, 50.9 nM; with MCF7 it was 0.21 nM.
On to `C#Cc1cccc(Nc2ncnc3cc(OC)c(OCCCCCCN/C(=N\C#N)Nc4cccnc4)cc23)c1`, for which the pIC50 is 9.49 in data set [1], 6.49 in data set [2], 9.42 in data set [3] and 9.42 in [4]. The GI50 in the data set on K562 came to 24.6 nM; in the data set with MCF7 it was 0.16 nM.
For `CC(=O)O[C@H]1C(=O)[C@@]2(C)[C@H]([C@H](OC(=O)c3ccccc3)[C@]3(O)C[C@H](OC(=O)[C@H](O)[C@@H](NC(=O)c4ccccc4)c4ccccc4)C(C)=C1C3(C)C)[C@]1(OC(C)=O)CO[C@@H]1C[C@@H]2O` [PACLITAXEL], the GI50 is 7.41 nM in the data set on Huh-7, 2.76 nM in the data set on K562 and 4.85 nM in the data set with MCF7.
